Reference: PubChem BioAssay AID720702 (The Scripps Research Institute Molecular Screening Center, 2013)
Out of some 370,000 compounds screened, about 1,200 (0.32%) were called active. This excerpt belongs to a sample that is enriched for actives. A number with no mark means an inactive call.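 The calls were made as follows: active = inhibition above the mean of all tested compounds plus 3 SD, set per campaign (cut at about 25% in these data); inactive = the rest.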

The compounds below were run against Tyrosyl-DNA phosphodiesterase 2 (Homo sapiens) (UniProt O95551) (assay: human TDP2 enzyme inhibitors, primary screen, biochemical, epi absorbance, recombinant enzyme (AID 720702;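 also: 0% = DMSO with enzyme and 100% = buffer with substrate but no TDP2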)). Details: recombinant TDP2, T5PNP hydrolysis, p-nitrophenol absorbance 415 nm; at 12.8 µM; stronger effect = higher value.
Sequence of Tyrosyl-DNA phosphodiesterase 2 (Homo sapiens) (O95551 whole entry, looked up): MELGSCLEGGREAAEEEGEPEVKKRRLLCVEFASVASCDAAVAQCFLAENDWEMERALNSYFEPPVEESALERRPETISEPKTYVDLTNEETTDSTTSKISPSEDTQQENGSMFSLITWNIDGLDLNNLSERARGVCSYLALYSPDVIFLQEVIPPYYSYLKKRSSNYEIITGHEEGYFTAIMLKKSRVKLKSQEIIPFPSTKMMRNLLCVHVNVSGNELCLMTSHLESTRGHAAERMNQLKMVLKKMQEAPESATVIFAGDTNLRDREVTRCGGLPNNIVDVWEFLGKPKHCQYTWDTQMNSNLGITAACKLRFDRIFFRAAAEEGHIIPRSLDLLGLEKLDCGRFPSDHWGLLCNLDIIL
Summary of the method: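 Test system: human TDP2 enzyme; Input: 120 nM TDP2 per well; Buffer or medium: Mg2+-containing Tris-HCl buffer, pH 7.5; Reagent: 5 mM T5PNP; Dosing: 12.8 µM single point, 1% DMSO; Incubation: reaction 2 h, 37 °C; Detection: p-Nitrophenol epi absorbance; Read-out: % inhibition relative to enzyme-containing and enzyme-free wells; Replicates: single well per compound.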

SMILES | inhibition
N[C@@H](Cc1c[nH]c2ccccc12)c1nnc(SCc2c(F)cccc2Cl)o1 | 5.28%
Cc1ccccc1CCC[C@@H](CC1CCCCC1)CN(C)C(=O)Oc1ccccc1 | -0.32%
CCOC(=O)c1cccc(C2=C(CNC(=O)c3ccncc3)[C@H]3CC[C@@H](C2)N3Cc2ccccc2)c1 | 4.63%
Cn1c(C(=O)N2CCC(C(=O)N3CCC4(CC3)OCCO4)CC2)cc2sccc21 | -4.33%
CCC(C)n1c(O)c(/C=N/Nc2nc3c(c(=O)n(C)c(=O)n3C)n2C)c(=O)[nH]c1=S (stereo not given) | -0.24%
CCOC(=O)c1c(N)n(Cc2ccccc2)c2nc3ccccc3nc12 | 82.6% (active)
CCC(C)NC1(c2ccccc2)CCCCC1 (stereo not given) | 5%
COc1cc(Cn2c(N)c(C(=O)NCc3ccco3)c3nc4ccccc4nc32)cc(OC)c1OC | 0.54%
CC(Cc1cccs1)NCc1ccc(Cl)cc1 (stereo not given) | 4.69%
O=C1NC(=O)N(Cc2ccco2)C(=O)/C1=C\c1ccc(-c2ccc(F)cc2)o1 | 26.3% (active)
